Source: ChEMBL document CHEMBL1275598, “In vitro activity of ceftaroline against community-associated methicillin-resistant, vancomycin-intermediate, vancomycin-resistant, and daptomycin-nonsusceptible Staphylococcus aureus isolates” (2010)

Legend:
Staphylococcus aureus [1] = assay: Antimicrobial activity against vancomycin resistant Staphylococcus aureus VRS-2 expressing SCCmec type 2 element by microdilution method in presence of 50 mg/L calcium
Staphylococcus aureus [2] = assay: Bactericidal activity against community-acquired methicillin-resistant Staphylococcus aureus assessed as antibiotic concentration that reduced the number of viable cells by =>99.9% by colony count method in presence of 50 mg/L calcium; type: functional
Method in brief: (§1)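 MBC per CLSI following microdilution in cation-adjusted Mueller-Hinton broth with calcium added to 50 mg/liter final. Defined as the concentration giving ≥99.9% reduction in viable cells, judged from colony counts of the growth control well against Pearson rejection-value tables.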

Staphylococcus aureus [3] = assay: Antimicrobial activity against vancomycin resistant Staphylococcus aureus VRS-10 expressing SCCmec type 2 element by microdilution method in presence of 50 mg/L calcium
Staphylococcus aureus [4] = assay: Antimicrobial activity against daptomycin-nonsusceptible Staphylococcus aureus by microdilution method in presence of 50 mg/L calcium; type: functional
Method in brief: (§2)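 Daptomycin MIC by CLSI broth microdilution in cation-adjusted Mueller-Hinton broth, supplemented with calcium to a final 50 mg/liter. Read visually as the lowest concentration with no visible growth. ATCC 29213 and E. faecalis ATCC 29212 served as controls. CA-MRSA and DNSSA isolates came from patients at the study hospital; VISA isolates came from NARSA.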

Staphylococcus aureus [5] = assay: Antimicrobial activity against vancomycin intermediate Staphylococcus aureus NRS-402 expressing SCCmec type 2 element by microdilution method in presence of 50 mg/L calcium; type: functional; method in brief: as §2
Staphylococcus aureus [6] = assay: Bactericidal activity against vancomycin-intermediate Staphylococcus aureus assessed as antibiotic concentration that reduced the number of viable cells by =>99.9% by colony count method in presence of 50 mg/L calcium; type: functional; method in brief: as §1
Staphylococcus aureus [7] = assay: Antimicrobial activity against vancomycin intermediate Staphylococcus aureus NRS-27 expressing SCCmec type 2 element by microdilution method in presence of 50 mg/L calcium; type: functional; method in brief: as §2
Staphylococcus aureus [8] = assay: Antimicrobial activity against vancomycin intermediate Staphylococcus aureus NRS-26 expressing SCCmec type 2 element by microdilution method in presence of 50 mg/L calcium; type: functional; method in brief: as §2
Staphylococcus aureus [9] = assay: Antimicrobial activity against vancomycin resistant Staphylococcus aureus VRS-5 expressing SCCmec type 2 element by microdilution method in presence of 50 mg/L calcium
Staphylococcus aureus [10] = assay: Antimicrobial activity against vancomycin intermediate Staphylococcus aureus NRS-3 expressing SCCmec type 2 element by microdilution method in presence of 50 mg/L calcium; type: functional; method in brief: as §2
Staphylococcus aureus [11] = assay: Antimicrobial activity against vancomycin intermediate Staphylococcus aureus NRS-51 expressing SCCmec type 2 element by microdilution method in presence of 50 mg/L calcium; type: functional; method in brief: as §2
Staphylococcus aureus [12] = assay: Antimicrobial activity against vancomycin resistant Staphylococcus aureus VRS-8 expressing SCCmec element by microdilution method in presence of 50 mg/L calcium
Staphylococcus aureus [13] = assay: Antimicrobial activity against daptomycin-nonsusceptible Staphylococcus aureus assessed as susceptible isolates by microdilution method in presence of 50 mg/L calcium; type: functional
Method in brief: (§3)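 Broth microdilution MIC per CLSI in cation-adjusted Mueller-Hinton broth, with calcium added to a final 50 mg/liter for daptomycin testing. MIC is the lowest drug concentration with no visible growth, read by eye. Percent susceptible was assigned from CLSI breakpoints. S. aureus ATCC 29213 and E. faecalis ATCC 29212 served as control strains.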

Staphylococcus aureus [14] = assay: Antimicrobial activity against vancomycin intermediate Staphylococcus aureus NRS-74 expressing SCCmec type 2 element by microdilution method in presence of 50 mg/L calcium; type: functional
Method in brief: (§4)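 Broth microdilution per CLSI in cation-adjusted Mueller-Hinton broth supplemented with calcium to 50 mg/liter final. Antibiotic powders were reconstituted per CLSI. The MIC was read visually as the lowest drug concentration with no visible growth. S. aureus ATCC 29213 and E. faecalis ATCC 29212 served as control strains.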

Staphylococcus aureus [15] = assay: Antimicrobial activity against vancomycin-resistant Staphylococcus aureus by microdilution method in presence of 50 mg/L calcium; type: functional; method in brief: as §4
Staphylococcus aureus [16] = assay: Antimicrobial activity against community-acquired methicillin-resistant Staphylococcus aureus by microdilution method in presence of 50 mg/L calcium; type: functional; method in brief: as §2
Staphylococcus aureus [17] = assay: Antimicrobial activity against vancomycin intermediate Staphylococcus aureus NRS-22 expressing SCCmec type 2 element by microdilution method in presence of 50 mg/L calcium; type: functional; method in brief: as §2
Staphylococcus aureus [18] = assay: Antimicrobial activity against vancomycin intermediate Staphylococcus aureus NRS-68 expressing SCCmec type 2 element by microdilution method in presence of 50 mg/L calcium; type: functional; method in brief: as §2
Staphylococcus aureus [19] = assay: Antimicrobial activity against vancomycin-intermediate Staphylococcus aureus assessed as susceptible isolates by microdilution method in presence of 50 mg/L calcium; type: functional; method in brief: as §3
Staphylococcus aureus [20] = assay: Antimicrobial activity against vancomycin resistant Staphylococcus aureus VRS-4 expressing SCCmec type 4 element by microdilution method in presence of 50 mg/L calcium
Staphylococcus aureus [21] = assay: Antimicrobial activity against vancomycin resistant Staphylococcus aureus VRS-3 expressing SCCmec type 4 element by microdilution method in presence of 50 mg/L calcium
Staphylococcus aureus [22] = assay: Antimicrobial activity against vancomycin intermediate Staphylococcus aureus NRS-118 expressing SCCmec type 1 element by microdilution method in presence of 50 mg/L calcium; type: functional; method in brief: as §2
Staphylococcus aureus [23] = assay: Antimicrobial activity against vancomycin intermediate Staphylococcus aureus NRS-24 expressing SCCmec type 2 element by microdilution method in presence of 50 mg/L calcium; type: functional; method in brief: as §2
Staphylococcus aureus [24] = assay: Antimicrobial activity against vancomycin intermediate Staphylococcus aureus NRS-404 expressing SCCmec type 2 element by microdilution method in presence of 50 mg/L calcium; type: functional; method in brief: as §2
Staphylococcus aureus [25] = assay: Bactericidal activity against vancomycin-resistant Staphylococcus aureus assessed as antibiotic concentration that reduced the number of viable cells by =>99.9% by colony count method in presence of 50 mg/L calcium; type: functional; method in brief: as §1
Staphylococcus aureus [26] = assay: Antimicrobial activity against vancomycin resistant Staphylococcus aureus VRS-7 expressing SCCmec element by microdilution method in presence of 50 mg/L calcium; type: functional; method in brief: as §4
Staphylococcus aureus [27] = assay: Antimicrobial activity against vancomycin-intermediate Staphylococcus aureus by microdilution method in presence of 50 mg/L calcium; type: functional
Method in brief: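 Daptomycin MIC by CLSI broth microdilution in cation-adjusted Mueller-Hinton broth supplemented with calcium to a final 50 mg/liter. The endpoint is the lowest concentration with no visible growth, read visually. S. aureus ATCC 29213 and E. faecalis ATCC 29212 were used as control strains.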

Staphylococcus aureus [28] = assay: Antimicrobial activity against vancomycin intermediate Staphylococcus aureus NRS-73 expressing SCCmec type 4d element by microdilution method in presence of 50 mg/L calcium; type: functional; method in brief: as §2
Staphylococcus aureus [29] = assay: Antimicrobial activity against vancomycin intermediate Staphylococcus aureus NRS-17 expressing SCCmec type 2 element by microdilution method in presence of 50 mg/L calcium; type: functional; method in brief: as §2
Staphylococcus aureus [30] = assay: Antimicrobial activity against vancomycin intermediate Staphylococcus aureus NRS-76 expressing SCCmec type 2 element by microdilution method in presence of 50 mg/L calcium; type: functional; method in brief: as §4
Staphylococcus aureus [31] = assay: Antimicrobial activity against vancomycin resistant Staphylococcus aureus VRS-9 expressing SCCmec type 2 element by microdilution method in presence of 50 mg/L calcium

## CCCCCCCCCC(=O)N[C@@H](Cc1c[nH]c2ccccc12)C(=O)N[C@H](CC(N)=O)C(=O)N[C@@H](CC(=O)O)C(=O)N[C@@H]1C(=O)NCC(=O)N[C@@H](CCCN)C(=O)N[C@@H](CC(=O)O)C(=O)N[C@H](C)C(=O)N[C@@H](CC(=O)O)C(=O)NCC(=O)N[C@H](CO)C(=O)N[C@@H]([C@H](C)CC(=O)O)C(=O)N[C@@H](CC(=O)c2ccccc2N)C(=O)O[C@@H]1C
Staphylococcus aureus [1]
  MIC: 0.5 µg/mL
Staphylococcus aureus [2]
  MBC50: 0.5 µg/mL
  MBC90: 1 µg/mL
Staphylococcus aureus [2]; Staphylococcus aureus
  MBC: 0.25 µg/mL
Staphylococcus aureus [3]
  MIC: 0.5 µg/mL
Staphylococcus aureus [4]
  MIC: 4 µg/mL
  MIC50: 4 µg/mL
Staphylococcus aureus [5]
  MIC: 8 µg/mL
Staphylococcus aureus [6]
  MBC50: 2 µg/mL
  MBC90: 4 µg/mL
Staphylococcus aureus [6]; Staphylococcus aureus
  MBC: 0.5 µg/mL
Staphylococcus aureus [7]
  MIC: 1 µg/mL
Staphylococcus aureus [8]
  MIC: 4 µg/mL
Staphylococcus aureus [9]
  MIC: 0.5 µg/mL
Staphylococcus aureus [10]
  MIC: 4 µg/mL
Staphylococcus aureus [11]
  MIC: 1 µg/mL
Staphylococcus aureus [12]
  MIC: 0.5 µg/mL
Staphylococcus aureus [13]
  Activity: 0%
Staphylococcus aureus [14]
  MIC: 4 µg/mL
Staphylococcus aureus [15]
  MIC: 0.5 µg/mL
  MIC50: 0.5 µg/mL
  MIC90: 1 µg/mL
Staphylococcus aureus [16]
  MIC50: 0.5 µg/mL
  MIC90: 1 µg/mL
Staphylococcus aureus [17]
  MIC: 2 µg/mL
Staphylococcus aureus [18]
  MIC: 1 µg/mL
Staphylococcus aureus [19]
  Activity: 35%
Staphylococcus aureus [20]
  MIC: 0.5 µg/mL
Staphylococcus aureus [21]
  MIC: 0.5 µg/mL
Staphylococcus aureus [22]
  MIC: 4 µg/mL
Staphylococcus aureus [23]
  MIC: 2 µg/mL
Staphylococcus aureus [24]
  MIC: 2 µg/mL
Staphylococcus aureus [25]
  MBC50: 1 µg/mL
  MBC90: 1 µg/mL
Staphylococcus aureus [25]; Staphylococcus aureus
  MBC: 0.5 µg/mL
Staphylococcus aureus [26]
  MIC: 1 µg/mL
Staphylococcus aureus [27]
  MIC50: 2 µg/mL
  MIC90: 4 µg/mL
Staphylococcus aureus [28]
  MIC: 2 µg/mL
Staphylococcus aureus [29]
  MIC: 4 µg/mL
Staphylococcus aureus [30]
  MIC: 2 µg/mL
Staphylococcus aureus [31]
  MIC: 0.5 µg/mL
